From ChEMBL document CHEMBL4689842, “EUbOPEN Chemogenomics Library wave 1” (2021)
Values joined by “and” are separate entries in the source; they are usually repeats but may differ in a detail not shown here. Equal values may be shown once.

Test system: Fibroblast
Test: Multiplex assay against human fibroblast
Assay type: toxicity, cell-based
Outline: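 On a CQ1 microscope at 37°C and 5% CO2, live cells were imaged after compound addition. They had been stained at seeding with Hoechst33342, BioTracker Green Microtubule Cytoskeleton Dye, MitoTracker Red and Annexin V Alexa Fluor 680. CellPathfinder machine-learning gating assigned cells to Hoechst high-intensity objects or normal cells, normal cells to healthy, pyknosed or fragmented nuclei, and pyknosed cells to mitotic or apoptotic. Tubulin, mitochondrial-mass and membrane-permeability phenotypes are per cents of healthy-nucleus cells.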

[1] = 12 h, 1 µM, compound concentration 1 uM, replicate 1
[2] = 12 h, 1 µM, compound concentration 1 uM, replicate 2
[3] = 12 h, 10 µM, compound concentration 10 uM, replicate 1
[4] = 12 h, 10 µM, compound concentration 10 uM, replicate 2
[5] = 24 h, 1 µM, compound concentration 1 uM, replicate 1
[6] = 24 h, 1 µM, compound concentration 1 uM, replicate 2
[7] = 24 h, 10 µM, compound concentration 10 uM, replicate 1
[8] = 24 h, 10 µM, compound concentration 10 uM, replicate 2
[9] = 48 h, 10 µM, compound concentration 10 uM, replicate 1
[10] = 48 h, 10 µM, compound concentration 10 uM, replicate 2

O=c1[nH]c2ccccc2n1C1CCN(Cc2ccc(-c3[nH]c4cc5ncnc5cc4nc3-c3ccccc3)cc2)CC1
Population Apoptotic (%) [1]: 66% | Population Fragmented Nuclei (%) [1]: 45% | Population Healthy Nuclei (%) [1]: 43% | Population Hoechst High Intensity Objects (%) [1]: 17% | Population Membrane Permeable-Phenotype (%) [1]: 6% | Population Mitochondria Different-Phenotype (%) [1]: 3% | Population Mitotic Cells (%) [1]: 33% | Population Normal (%) [1]: 82% | Population Pyknosed Nuclei (%) [1]: 11% | Population Tubulin-Different-Phenotype (%) [1]: 18% | Total Cell Count [1]: 251 | Population Apoptotic (%) [2]: 83% | Population Fragmented Nuclei (%) [2]: 72% | Population Healthy Nuclei (%) [2]: 19% | Population Hoechst High Intensity Objects (%) [2]: 31% | Population Membrane Permeable-Phenotype (%) [2]: 15% | Population Mitochondria Different-Phenotype (%) [2]: 0% | Population Mitotic Cells (%) [2]: 16% | Population Normal (%) [2]: 68% | Population Pyknosed Nuclei (%) [2]: 8% | Population Tubulin-Different-Phenotype (%) [2]: 23% | Total Cell Count [2]: 99 | Population Apoptotic (%) [3]: 67% | Population Fragmented Nuclei (%) [3]: 50% | Population Healthy Nuclei (%) [3]: 37% | Population Hoechst High Intensity Objects (%) [3]: 55% | Population Membrane Permeable-Phenotype (%) [3]: 33% | Population Mitochondria Different-Phenotype (%) [3]: 4% | Population Mitotic Cells (%) [3]: 32% | Population Normal (%) [3]: 44% | Population Tubulin-Different-Phenotype (%) [3]: 87% | Total Cell Count [3]: 524 | Population Apoptotic (%) [4]: 70% | Population Fragmented Nuclei (%) [4]: 46% | Population Healthy Nuclei (%) [4]: 40% | Population Hoechst High Intensity Objects (%) [4]: 48% | Population Membrane Permeable-Phenotype (%) [4]: 27% | Population Mitochondria Different-Phenotype (%) [4]: 12% | Population Mitotic Cells (%) [4]: 30% | Population Normal (%) [4]: 51% | Population Pyknosed Nuclei (%) [4]: 12% | Population Tubulin-Different-Phenotype (%) [4]: 72% | Total Cell Count [4]: 158 | Population Apoptotic (%) [5]: 45% | Population Fragmented Nuclei (%) [5]: 43% | Population Healthy Nuclei (%) [5]: 40% | Population Hoechst High Intensity Objects (%) [5]: 20% | Population Membrane Permeable-Phenotype (%) [5]: 8% | Population Mitochondria Different-Phenotype (%) [5]: 5% | Population Mitotic Cells (%) [5]: 54% | Population Normal (%) [5]: 79% | Population Pyknosed Nuclei (%) [5]: 15% | Population Tubulin-Different-Phenotype (%) [5]: 16% | Total Cell Count [5]: 268 | Population Apoptotic (%) [6]: 62% | Population Fragmented Nuclei (%) [6]: 70% | Population Healthy Nuclei (%) [6]: 17% | Population Hoechst High Intensity Objects (%) [6]: 31% | Population Membrane Permeable-Phenotype (%) [6]: 0% | Population Mitochondria Different-Phenotype (%) [6]: 27% | Population Mitotic Cells (%) [6]: 37% | Population Normal (%) [6]: 68% | Population Pyknosed Nuclei (%) [6]: 12% | Population Tubulin-Different-Phenotype (%) [6]: 36% | Total Cell Count [6]: 94 | Population Apoptotic (%) [7]: 70% | Population Fragmented Nuclei (%) [7]: 44% | Population Healthy Nuclei (%) [7]: 45% | Population Hoechst High Intensity Objects (%) [7]: 62% | Population Membrane Permeable-Phenotype (%) [7]: 20% | Population Mitochondria Different-Phenotype (%) [7]: 14% | Population Mitotic Cells (%) [7]: 29% | Population Normal (%) [7]: 37% | Population Pyknosed Nuclei (%) [7]: 10% | Population Tubulin-Different-Phenotype (%) [7]: 65% | Total Cell Count [7]: 437 | Population Apoptotic (%) [8]: 56% | Population Fragmented Nuclei (%) [8]: 40% | Population Healthy Nuclei (%) [8]: 36% | Population Hoechst High Intensity Objects (%) [8]: 51% | Population Membrane Permeable-Phenotype (%) [8]: 24% | Population Mitochondria Different-Phenotype (%) [8]: 28% | Population Mitotic Cells (%) [8]: 43% | Population Normal (%) [8]: 48% | Population Pyknosed Nuclei (%) [8]: 23% | Population Tubulin-Different-Phenotype (%) [8]: 40% | Total Cell Count [8]: 143

C#Cc1cccc(Nc2ncnc3cc(OCCOC)c(OCCOC)cc23)c1 [ERLOTINIB]
Population Apoptotic (%) [3]: 59% and 66% | Population Fragmented Nuclei (%) [3]: 22% and 24% and 20% | Population Healthy Nuclei (%) [3]: 35% and 58% and 62% | Population Hoechst High Intensity Objects (%) [3]: 10% and 11% and 15% | Population Mitotic Cells (%) [3]: 40% and 33% and 29% | Population Normal (%) [3]: 89% and 88% and 84% | Population Pyknosed Nuclei (%) [3]: 41% and 16% | Total Cell Count [3]: 125 and 263 and 267 | Population Membrane Permeable-Phenotype (%) [4]: 10% and 9% and 13% | Population Normal (%) [4]: 57% and 66% and 91% | Population Apoptotic (%) [7]: 60% and 66% | Population Fragmented Nuclei (%) [7]: 23% and 27% and 21% | Population Healthy Nuclei (%) [7]: 46% and 52% and 60% | Population Hoechst High Intensity Objects (%) [7]: 22% and 12% and 19% | Population Mitotic Cells (%) [7]: 40% and 39% and 33% | Population Normal (%) [7]: 77% and 87% and 80% | Population Pyknosed Nuclei (%) [7]: 30% and 19% and 18% | Total Cell Count [7]: 127 and 268 and 287 | Population Apoptotic (%) [8]: 100% and 57% and 75% | Population Hoechst High Intensity Objects (%) [8]: 28% and 38% | Population Normal (%) [8]: 71% and 61% | Population Pyknosed Nuclei (%) [8]: 10% and 16% | Population Apoptotic (%) [9]: 87% | Population Fragmented Nuclei (%) [9]: 41% | Population Healthy Nuclei (%) [9]: 41% | Population Hoechst High Intensity Objects (%) [9]: 16% | Population Membrane Permeable-Phenotype (%) [9]: 23% | Population Mitochondria Different-Phenotype (%) [9]: 33% | Population Mitotic Cells (%) [9]: 12% | Population Normal (%) [9]: 83% | Population Pyknosed Nuclei (%) [9]: 17% | Population Tubulin-Different-Phenotype (%) [9]: 89% | Total Cell Count [9]: 113 | Population Apoptotic (%) [10]: 50% | Population Fragmented Nuclei (%) [10]: 28% | Population Healthy Nuclei (%) [10]: 62% | Population Hoechst High Intensity Objects (%) [10]: 23% | Population Membrane Permeable-Phenotype (%) [10]: 19% | Population Mitochondria Different-Phenotype (%) [10]: 19% | Population Mitotic Cells (%) [10]: 50% | Population Normal (%) [10]: 76% | Population Pyknosed Nuclei (%) [10]: 9% | Population Tubulin-Different-Phenotype (%) [10]: 95% | Total Cell Count [10]: 86

Cc1nc(N2CC[C@H](O)C2)ncc1-c1cc(C(F)(F)F)cc2[nH]ncc12
Population Apoptotic (%) [1]: 70% | Population Fragmented Nuclei (%) [1]: 32% | Population Healthy Nuclei (%) [1]: 49% | Population Hoechst High Intensity Objects (%) [1]: 12% | Population Membrane Permeable-Phenotype (%) [1]: 10% | Population Mitochondria Different-Phenotype (%) [1]: 6% | Population Mitotic Cells (%) [1]: 29% | Population Normal (%) [1]: 87% | Population Pyknosed Nuclei (%) [1]: 18% | Population Tubulin-Different-Phenotype (%) [1]: 7% | Total Cell Count [1]: 193 | Population Apoptotic (%) [2]: 20% | Population Fragmented Nuclei (%) [2]: 42% | Population Healthy Nuclei (%) [2]: 33% | Population Hoechst High Intensity Objects (%) [2]: 40% | Population Membrane Permeable-Phenotype (%) [2]: 28% | Population Mitochondria Different-Phenotype (%) [2]: 28% | Population Mitotic Cells (%) [2]: 80% | Population Normal (%) [2]: 60% | Population Pyknosed Nuclei (%) [2]: 23% | Population Tubulin-Different-Phenotype (%) [2]: 50% | Total Cell Count [2]: 70 | Population Apoptotic (%) [3]: 66% | Population Fragmented Nuclei (%) [3]: 24% | Population Healthy Nuclei (%) [3]: 61% | Population Hoechst High Intensity Objects (%) [3]: 15% | Population Membrane Permeable-Phenotype (%) [3]: 3% | Population Mitochondria Different-Phenotype (%) [3]: 7% | Population Mitotic Cells (%) [3]: 33% | Population Normal (%) [3]: 84% | Population Pyknosed Nuclei (%) [3]: 14% | Population Tubulin-Different-Phenotype (%) [3]: 4% | Total Cell Count [3]: 218 | Population Apoptotic (%) [4]: 50% | Population Fragmented Nuclei (%) [4]: 68% | Population Healthy Nuclei (%) [4]: 21% | Population Hoechst High Intensity Objects (%) [4]: 22% | Population Membrane Permeable-Phenotype (%) [4]: 15% | Population Mitochondria Different-Phenotype (%) [4]: 15% | Population Mitotic Cells (%) [4]: 50% | Population Normal (%) [4]: 77% | Population Pyknosed Nuclei (%) [4]: 9% | Population Tubulin-Different-Phenotype (%) [4]: 15% | Total Cell Count [4]: 79 | Population Apoptotic (%) [5]: 48% | Population Fragmented Nuclei (%) [5]: 29% | Population Healthy Nuclei (%) [5]: 47% | Population Hoechst High Intensity Objects (%) [5]: 12% | Population Membrane Permeable-Phenotype (%) [5]: 9% | Population Mitochondria Different-Phenotype (%) [5]: 9% | Population Mitotic Cells (%) [5]: 51% | Population Normal (%) [5]: 87% | Population Pyknosed Nuclei (%) [5]: 22% | Population Tubulin-Different-Phenotype (%) [5]: 12% | Total Cell Count [5]: 183 | Population Apoptotic (%) [6]: 60% | Population Fragmented Nuclei (%) [6]: 45% | Population Healthy Nuclei (%) [6]: 30% | Population Hoechst High Intensity Objects (%) [6]: 35% | Population Membrane Permeable-Phenotype (%) [6]: 30% | Population Mitochondria Different-Phenotype (%) [6]: 7% | Population Mitotic Cells (%) [6]: 40% | Population Normal (%) [6]: 64% | Population Pyknosed Nuclei (%) [6]: 23% | Population Tubulin-Different-Phenotype (%) [6]: 23% | Total Cell Count [6]: 65 | Population Apoptotic (%) [7]: 65% | Population Fragmented Nuclei (%) [7]: 22% | Population Healthy Nuclei (%) [7]: 63% | Population Hoechst High Intensity Objects (%) [7]: 15% | Population Membrane Permeable-Phenotype (%) [7]: 7% | Population Mitochondria Different-Phenotype (%) [7]: 3% | Population Mitotic Cells (%) [7]: 34% | Population Normal (%) [7]: 84% | Population Pyknosed Nuclei (%) [7]: 14% | Population Tubulin-Different-Phenotype (%) [7]: 3% | Total Cell Count [7]: 239 | Population Apoptotic (%) [8]: 83% | Population Fragmented Nuclei (%) [8]: 67% | Population Healthy Nuclei (%) [8]: 22% | Population Hoechst High Intensity Objects (%) [8]: 24% | Population Membrane Permeable-Phenotype (%) [8]: 38% | Population Mitochondria Different-Phenotype (%) [8]: 30% | Population Mitotic Cells (%) [8]: 16% | Population Normal (%) [8]: 75% | Population Pyknosed Nuclei (%) [8]: 10% | Population Tubulin-Different-Phenotype (%) [8]: 46% | Total Cell Count [8]: 77
